The record followed here is ChEMBL document CHEMBL4382246, “Synthesis, biological evaluation, and molecular docking investigation of 3-amidoindoles as potent tubulin polymerization inhibitors” (Eur J Med Chem, 2019).

As a reminder, the IC50 is the concentration at which inhibition is half-maximal. Low values mean greater potency, high ones weaker potency. Usually inhibition stands for how much of the control response was suppressed. Low readings indicate a weak effect, high ones a strong effect.

The source made the active and inactive calls. No cut-off for these calls is given here.

In one test the test system is MCF7. Description: Cytotoxicity against human MCF7 cells after 72 hrs by MTT assay. It is filed as functional, cell-based. Particulars: MCF7, 72 h. The method, boiled down:
(§1)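 Lines kept in RPMI-1640 with 10% FBS. Cells were seeded at 2×10³ per well and allowed to attach for 24 h at 37 °C. Medium was then replaced with medium holding serial dilutions from 100 mM DMSO stocks, with 0.1% DMSO as negative control, for 72 h at 37 °C. […] IC50 was fitted from the concentration series as the mean ± SD of three independent experiments run in duplicate.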
In general terms: Formazan colour is commonly taken as a measure of viable cells.

Test [1] has as its target T1, Tubulin beta (Homo sapiens) (UniProt P68371+Q9H4B7+Q13509+P04350+Q3ZCM7+P07437+Q13885+Q9BVA1+Q9BUF5+A6NNZ2). Description: Disruption of beta-tubulin in human BT549 cells assessed as short microtubule at 20 uM after 6 hrs by FITC/DAPI staining-based confocal microscopic analysis. Format: cell-based. The method, boiled down: (§2)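 BT549 cells (2×10⁴ per well) were attached overnight on glass coverslips, then exposed to 10 or 20 µM, or to 0.1% DMSO, for 6 h. Cells were fixed in 4% paraformaldehyde, permeabilized with 0.1% Triton X-100 and blocked in 5% BSA for 60 min. Primary antibodies were α-tubulin mouse and β-tubulin rabbit monoclonals, applied overnight at 4 °C. Secondaries were FITC anti-mouse and Alexa Fluor 555 anti-rabbit, with DAPI for nuclei, and cells were imaged by laser scanning confocal microscopy.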

Test [2] deals with BT-549. Description: Cell cycle arrest in human BT549 cells assessed as accumulation of cells at S phase at 2 uM after 24 hrs by propidium iodide staining-based flow cytometric analysis (reference value: 25.84%). It is filed as functional.
Test [3] concerns the target T1, Tubulin beta (Homo sapiens). Put plainly: Disruption of beta-tubulin in human BT549 cells at 10 uM after 6 hrs by FITC/DAPI staining-based confocal microscopic analysis. It is filed as cell-based. The method, boiled down:
as §2

Test [4] has as its system BT-549. Description: Cell cycle arrest in human BT549 cells assessed as accumulation of cells at G0/G1 phase at 4 uM after 24 hrs by propidium iodide staining-based flow cytometric analysis (reference value: 65.28%). Format: functional.
The target of test [5] is T2, Tubulin alpha (Homo sapiens) (UniProt P0DPH7+P68366+Q71U36+P68363+Q9BQE3+Q6PEY2+A6NHL2+Q9NY65). Description: Disruption of alpha-tubulin in human BT549 cells assessed as short microtubule at 20 uM after 6 hrs by FITC/DAPI staining-based confocal microscopic analysis. It is filed as cell-based. The procedure, abridged:
as §2

A further test has as its system Hs-578T. Description: Cytotoxicity against human Hs578T cells after 72 hrs by MTT assay. Format: functional, cell-based. The method, boiled down:
as §1

Test [6] has as its system BT-549. Put plainly: Cell cycle arrest in human BT549 cells assessed as accumulation of cells at G2/M phase at 2 uM after 24 hrs by propidium iodide staining-based flow cytometric analysis (reference value: 8.88%). It is filed as functional. A general note: A flow cytometer gives signals particle by particle.
Test [7] deals with BT-549. Description: Cytotoxicity against human BT549 cells after 72 hrs by MTT assay. It is filed as functional, cell-based. Particulars: BT-549, 72 h. The procedure, abridged:
as §1

In test [8] the test system is BT-549. Description: Cell cycle arrest in human BT549 cells assessed as accumulation of cells at S phase at 4 uM after 24 hrs by propidium iodide staining-based flow cytometric analysis (reference value: 25.84%). Format: functional.
Test [9] deals with BT-549. Description: Cell cycle arrest in human BT549 cells after 24 hrs by propidium iodide staining-based flow cytometric analysis. It is filed as functional.
Another test addresses Tubulin (Sus scrofa, UniProt P02554+P02550). Description: Inhibition of pig brain tubulin polymerization by spectrophotometric analysis.
For test [10], the system named is BT-549. Description: Cell cycle arrest in human BT549 cells assessed as accumulation of cells at G0/G1 phase at 8 uM after 24 hrs by propidium iodide staining-based flow cytometric analysis (reference value: 65.28%). It is filed as functional.
Test [11] addresses T1, Tubulin beta (Homo sapiens). Put plainly: Disruption of beta-tubulin in human BT549 cells assessed as wrapped microtubule at 20 uM after 6 hrs by DAPI staining-based confocal microscopic analysis.
The target of test [12] is T2, Tubulin alpha (Homo sapiens). Description: Disruption of alpha-tubulin in human BT549 cells assessed as loss of cellular structure at 10 uM after 6 hrs by FITC/DAPI staining-based confocal microscopic analysis. Format: cell-based. The method, boiled down:
as §2

In the next test the test system is MDA-MB-468. Put plainly: Cytotoxicity against human MDA-MB-468 cells after 72 hrs by MTT assay. Particulars: MDA-MB-468, 72 h. It is filed as functional, cell-based. The method, boiled down: as §1
For test [13], the system named is BT-549. Description: Cell cycle arrest in human BT549 cells assessed as accumulation of cells at G2/M phase at 4 uM after 24 hrs by propidium iodide staining-based flow cytometric analysis (reference value: 8.88%). Format: functional.
For another test, the system named is MDA-MB-231. Description: Cytotoxicity against human MDA-MB-231 cells after 72 hrs by MTT assay. Format: functional, cell-based. Particulars: MDA-MB-231, 72 h. The procedure, abridged:
as §1

The next test deals with Tubulin (Sus scrofa) (UniProt P02554+P02550). Put plainly: Inhibition of pig brain tubulin polymerization at 10 uM by spectrophotometric analysis relative to control. The procedure, abridged: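 Tubulin polymerization inhibition was measured with compounds at a final concentration of 10 µM.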
For test [14], the system named is BT-549. Description: Cell cycle arrest in human BT549 cells assessed as accumulation of cells at G2/M phase at 8 uM after 24 hrs by propidium iodide staining-based flow cytometric analysis (reference value: 8.88%). Format: functional.
The test system of test [15] is BT-549. Put plainly: Cell cycle arrest in human BT549 cells assessed as accumulation of cells at G0/G1 phase at 2 uM after 24 hrs by propidium iodide staining-based flow cytometric analysis (reference value: 65.28%). Format: functional.
In test [16] the target is T2, Tubulin alpha (Homo sapiens). Description: Disruption of alpha-tubulin in human BT549 cells assessed as formation of cellular rounding at 10 uM after 6 hrs by FITC/DAPI staining-based confocal microscopic analysis. Format: cell-based. The method, boiled down:
as §2

The target of test [17] is T1, Tubulin beta (Homo sapiens). Put plainly: Disruption of beta-tubulin in human BT549 cells assessed as round cell shape at 20 uM after 6 hrs by FITC/DAPI staining-based confocal microscopic analysis. The method, boiled down: as §2
A further test has as its system T47D. Put plainly: Cytotoxicity against human T47D cells after 72 hrs by MTT assay. It is filed as functional, cell-based. The method, boiled down:
as §1

In test [18] the test system is BT-549. Put plainly: Cell cycle arrest in human BT549 cells assessed as accumulation of cells at S phase at 8 uM after 24 hrs by propidium iodide staining-based flow cytometric analysis (reference value: 25.84%). Format: functional.
The target in test [19] is T1, Tubulin beta (Homo sapiens). Description: Disruption of beta-tubulin in human BT549 cells assessed as formation of cellular rounding at 10 uM after 6 hrs by FITC/DAPI staining-based confocal microscopic analysis. Format: cell-based. The procedure, abridged:
as §2

Test [20] deals with T2, Tubulin alpha (Homo sapiens). Description: Disruption of alpha-tubulin in human BT549 cells at 10 uM after 6 hrs by FITC/DAPI staining-based confocal microscopic analysis. It is filed as cell-based. The procedure, abridged: as §2
Test [21] has the same target. Put plainly: Disruption of alpha-tubulin in human BT549 cells assessed as round cell shape at 20 uM after 6 hrs by FITC/DAPI staining-based confocal microscopic analysis. The procedure, abridged: as §2
Test [22] has the same target. Put plainly: Disruption of alpha-tubulin in human BT549 cells assessed as wrapped microtubule at 20 uM after 6 hrs by FITC/DAPI staining-based confocal microscopic analysis. Format: cell-based. The procedure, abridged: as §2
Test [23] has as its target T1, Tubulin beta (Homo sapiens). Put plainly: Disruption of beta-tubulin in human BT549 cells assessed as loss of cellular structure at 10 uM after 6 hrs by FITC/DAPI staining-based confocal microscopic analysis. Format: cell-based. The method, boiled down: as §2

Tubulin (Sus scrofa), sequence (P02550 whole entry, looked up): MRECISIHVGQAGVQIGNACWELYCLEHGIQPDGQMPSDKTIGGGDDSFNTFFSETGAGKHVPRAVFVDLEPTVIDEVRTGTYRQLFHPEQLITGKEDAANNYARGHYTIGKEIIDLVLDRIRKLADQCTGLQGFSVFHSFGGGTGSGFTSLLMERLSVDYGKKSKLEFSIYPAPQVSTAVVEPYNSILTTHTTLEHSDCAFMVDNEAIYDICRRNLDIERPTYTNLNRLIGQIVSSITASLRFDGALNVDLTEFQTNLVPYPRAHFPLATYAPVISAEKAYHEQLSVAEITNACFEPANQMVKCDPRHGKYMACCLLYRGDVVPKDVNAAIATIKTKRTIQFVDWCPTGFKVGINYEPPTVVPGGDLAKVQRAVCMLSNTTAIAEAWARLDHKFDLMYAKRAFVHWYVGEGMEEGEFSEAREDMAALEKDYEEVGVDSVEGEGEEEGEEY
Tubulin (Sus scrofa), sequence (P02554 whole entry, looked up): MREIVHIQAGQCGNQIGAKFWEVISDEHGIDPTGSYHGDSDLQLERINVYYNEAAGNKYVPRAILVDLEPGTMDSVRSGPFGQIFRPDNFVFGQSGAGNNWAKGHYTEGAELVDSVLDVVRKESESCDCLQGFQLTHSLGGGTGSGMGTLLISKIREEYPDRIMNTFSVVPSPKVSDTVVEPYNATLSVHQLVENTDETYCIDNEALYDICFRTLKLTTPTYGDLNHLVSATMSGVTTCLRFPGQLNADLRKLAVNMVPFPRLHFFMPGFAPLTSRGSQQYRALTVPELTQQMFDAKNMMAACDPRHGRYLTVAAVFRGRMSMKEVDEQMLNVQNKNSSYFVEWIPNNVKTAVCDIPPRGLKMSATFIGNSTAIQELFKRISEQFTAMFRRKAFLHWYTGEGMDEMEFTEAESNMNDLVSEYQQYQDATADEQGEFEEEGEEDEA

Consider `COc1cc(C(=O)Nc2c(C(=O)c3ccc(Cl)cc3)[nH]c3cc(Cl)ccc23)cc(OC)c1OC`, for which the IC50 in the test on MCF7 is 10900 nM; with Hs-578T, > 100000 nM; with BT-549 [7] it was 3170 nM; on Tubulin, 9500 nM; with MDA-MB-468, 7920 nM; with MDA-MB-231, 6430 nM. In the test with T47D, this compound displayed an IC50 of 40 nM. In addition, the outcome in [1], in [3], in test [5], in test [11], in test [12] and in test [16] was Active. For the same compound, the result in [17], in [19], in test [20], in test [21], in [22] and in test [23] was Active. Moreover, the Activity with BT-549 [2] was 41.6%; in the test on BT-549 [4], 31.07%; in the test with BT-549 [6] it was 26.29%; in the test on BT-549 [8] it was 33.01%; in the test on BT-549 [9], “Dose-dependent effect”; with BT-549 [10] it was 19.76%. In addition, the Activity in the test with BT-549 [13] worked out at 35.92%; with BT-549 [14], 56.58%; with BT-549 [15] it was 32.1%; with BT-549 [18], 23.66%. This compound yielded an inhibition at Tubulin (Sus scrofa) of 59%.
`COc1ccc(/C=C\c2cc(OC)c(OC)c(OC)c2)cc1O` [COMBRETASTATIN A4]: the IC50 in the test with MCF7 came out at 3 nM; in the test with Hs-578T, 1.36 nM; in the test on BT-549 [7], 1.71 nM; with MDA-MB-468, 1.55 nM; with MDA-MB-231 it was 3.17 nM; in the test with T47D, 1.89 nM. Further, the Activity with BT-549 [10] was 8.9%; in the test with BT-549 [14] it was 72.9%; in the test on BT-549 [18] it was 18.2%.
